Read-outs that look alike come from different tables or passages of the source. Each block holds one compound with its values, some of them ahead of it.
Legend:
BC1 dhBMEC microvessels [1] = assay: Cytokine activation: permeability, adhesion molecules and leukocyte adhesion; assay type: cell-based, human
How it was run: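 dhBMEC microvessels in collagen I channels, perfused at ~1 dyn cm⁻² with serum-free endothelial media plus 1% platelet-poor serum, with or without 10 ng mL⁻¹ TNFα for 12 h. […] ICAM-1/VCAM-1 by immunostaining; breakdown by phase contrast. Mean ± SEM.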

[2] = cited from earlier work
[3] = target: P-glycoprotein (P-gp) in BC1 dhBMEC microvessels (Homo sapiens, UniProt P08183); assay: Efflux inhibition in BC1 dhBMEC microvessels; assay type: cell-based
P-glycoprotein (P-gp) in BC1 dhBMEC microvessels, sequence (P08183 whole entry, the tested form may be a part): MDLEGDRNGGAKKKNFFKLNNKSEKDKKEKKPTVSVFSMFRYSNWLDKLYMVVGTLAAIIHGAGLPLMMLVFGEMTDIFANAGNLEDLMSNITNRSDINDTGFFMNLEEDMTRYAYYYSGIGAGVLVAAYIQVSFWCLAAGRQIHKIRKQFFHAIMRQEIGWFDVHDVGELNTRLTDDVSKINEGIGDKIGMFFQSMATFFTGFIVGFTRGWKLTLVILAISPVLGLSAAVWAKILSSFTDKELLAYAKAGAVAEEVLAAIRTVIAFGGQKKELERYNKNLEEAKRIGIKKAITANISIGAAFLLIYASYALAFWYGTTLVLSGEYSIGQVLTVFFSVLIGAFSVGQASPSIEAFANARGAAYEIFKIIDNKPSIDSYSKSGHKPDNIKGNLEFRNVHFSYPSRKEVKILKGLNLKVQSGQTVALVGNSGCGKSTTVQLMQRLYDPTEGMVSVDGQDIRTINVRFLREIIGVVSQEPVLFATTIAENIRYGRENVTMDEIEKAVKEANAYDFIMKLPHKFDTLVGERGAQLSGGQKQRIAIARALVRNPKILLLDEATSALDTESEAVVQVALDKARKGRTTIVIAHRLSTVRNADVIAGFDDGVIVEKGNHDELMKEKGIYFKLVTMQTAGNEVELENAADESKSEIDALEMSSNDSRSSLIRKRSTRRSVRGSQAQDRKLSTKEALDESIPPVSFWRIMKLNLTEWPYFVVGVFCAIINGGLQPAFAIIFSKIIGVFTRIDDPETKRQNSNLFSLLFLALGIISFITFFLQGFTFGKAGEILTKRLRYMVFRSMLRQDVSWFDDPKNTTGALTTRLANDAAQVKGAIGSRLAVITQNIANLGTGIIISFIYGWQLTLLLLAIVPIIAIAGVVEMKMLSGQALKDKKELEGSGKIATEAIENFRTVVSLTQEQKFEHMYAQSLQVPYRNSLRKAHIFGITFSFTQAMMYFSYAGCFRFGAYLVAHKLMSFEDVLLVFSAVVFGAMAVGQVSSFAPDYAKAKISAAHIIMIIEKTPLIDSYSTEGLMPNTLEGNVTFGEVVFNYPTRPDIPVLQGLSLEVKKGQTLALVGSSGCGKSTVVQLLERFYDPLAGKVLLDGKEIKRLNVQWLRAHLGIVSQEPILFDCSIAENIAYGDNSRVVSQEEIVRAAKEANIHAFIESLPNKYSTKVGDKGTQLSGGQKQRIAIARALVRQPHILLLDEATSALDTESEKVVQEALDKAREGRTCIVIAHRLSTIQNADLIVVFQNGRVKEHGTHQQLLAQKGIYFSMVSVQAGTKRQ

p-glycoprotein = conditions: healthy humans, continuous infusion of tariquidar ref 80; cited from earlier work
BC1 dhBMEC microvessels [4] = assay: Solute permeability of BC1 dhBMEC microvessels; assay type: in vitro ADME, human; conditions: for Permeability on days four and six compared with day two: p > 0.05
HUVEC microvessels = assay: Solute permeability of HUVEC microvessels; assay type: in vitro ADME, human; conditions: for Permeability differences between day two, four and six: p > 0.05; for Permeability in HUVEC microvessels relative to BC1 dhBMEC microvessels: HUVEC vs BC1 dhBMEC
[5] = test system: iPS12, KW01 and AD6 dhBMEC microvessels
pial PCV microvessels = conditions: rat, not told; cited from earlier work
[6] = Solute permeability of HUVEC microvessels; assay type: in vitro ADME, human; conditions: human
[7] = test system: iPS12, KW01 and AD6 dhBMEC microvessels; assay: Solute permeability of dhBMEC microvessels from other iPSC lines; conditions: day two, p > 0.05 for all comparisons
[8] = 12-hour perfusion of 2 μM tariquidar

- Permeability of LY, R123 or 10 kDa dextran after TNFα compared to control (BC1 dhBMEC microvessels [1]; 10 ng mL^−1 TNFα, 12 hours, p > 0.05 for all comparisons): did not alter
Compound: TNFα
- Expression of adhesion molecules ICAM-1 and VCAM-1 (BC1 dhBMEC microvessels [1]; 10 ng mL^−1 TNFα, 12 hours, immunocytochemistry): upregulation
- Time to macroscopic breakdown of microvessels (BC1 dhBMEC microvessels [1]; microvessels exposed to TNFα with adherent PBMCs): ≤ 24 h

- Disruptions in paracellular permeability [3, 8]: not observed
- Increase in permeability of P-gp substrate Rhodamine 123 [3, 8]: two-fold
- Effect on mitochondrial localization of R123 ([3]; tariquidar treated BC1 dhBMEC microvessels): no noticeable effect
Compound: COc1cc2c(cc1OC)CN(CCc1ccc(NC(=O)c3cc(OC)c(OC)cc3NC(=O)c3cnc4ccccc4c3)cc1)CC2 [tariquidar]
- Cytotoxicity (barrier function and microvessel structure) ([3]; 12 hours of tariquidar exposure): did not result in apparent cytotoxicity
- Increase of verapamil distribution volume (p-glycoprotein): 2.73 fold

Further lines, the compound ahead of its results:

Compound: OC[C@@H](O)[C@@H](O)[C@H](O)[C@H](O)CO [mannitol, d-mannitol]
- Solubility limit [2]: around 1.4 M

Compound: Lucifer yellow [LY]
- Permeability (BC1 dhBMEC microvessels [4]; BC1 dhBMEC microvessels, day two): 2.50 ± 0.46 × 10^−7 cm s^−1
- Permeability, average value across all time points (BC1 dhBMEC microvessels [4]; BC1 dhBMEC microvessels, over six days (days two, four, six)): 2.84 ± 0.41 × 10^−7 cm s^−1
- Permeability on days four and six compared with day two (BC1 dhBMEC microvessels [4]; BC1 dhBMEC microvessels): did not increase
- PLY / PR123 (ratio of LY to R123 permeabilities) (BC1 dhBMEC microvessels [4]; dhBMEC microvessels, untreated): ~ 1.9
- Mean permeability over six days (HUVEC microvessels; HUVEC microvessels): 3.90 ± 0.16 × 10^−6 cm s^−1
- PLY / PR123 (ratio of LY to R123 permeabilities) (HUVEC microvessels; HUVEC microvessels): ~ 1.3
- Permeability differences between day two, four and six (HUVEC microvessels; HUVEC microvessels): no statistically significant differences
- Permeability in HUVEC microvessels relative to BC1 dhBMEC microvessels (HUVEC microvessels): more than 10 fold
- Permeability differences between BC1, iPS12, KW01 and AD6 microvessels [5]: no statistically significant differences
- Permeability in 15 μm pial PCV microvessels (pial PCV microvessels): 1 – 2 × 10^−7

Compound: COC(=O)c1ccccc1-c1c2ccc(=N)cc-2oc2cc(N)ccc12 [R123, Rhodamine 123]
- Permeability on days four and six compared with day two (BC1 dhBMEC microvessels [4]; BC1 dhBMEC microvessels): remained stable
- Papp at 20 min, 5 μM [6]: 3 ×10⁻⁶ cm/s
- Permeability differences between day two, four and six (HUVEC microvessels; HUVEC microvessels): no statistically significant differences
- Permeability in HUVEC microvessels relative to BC1 dhBMEC microvessels (HUVEC microvessels): about 20 fold
- Permeability differences between BC1, iPS12, KW01 and AD6 microvessels [7]: no statistically significant differences

— PMC6289621 (Biomaterials, 2018)
